What all share (assay type): functional, cell-based
In assay [1] the test system is OMM-1. Description: (§1) Antiproliferative activity against human OMM-1 cells assessed as cell viability measured after 72 hrs incubation by MTT assay. In short, it runs like this:
(§2)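 Seeded at 2 x 10^3 cells/well overnight, then exposed to a range of concentrations for 72 hours (the figure legend states 96 hr). Cell viability read by MTT, with medium alone as blank. Triplicate wells, at least three independent experiments. IC50/EC50 from curve fitting, reported as means ± SD (n=3).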
For orientation: Tetrazolium dyes change colour on reduction, which living cells bring about.

Assay [2] relates to OVCAR-3. In words: Antiproliferative activity against human OVCAR-3 cells assessed as cell viability measured after 72 hrs incubation by MTT assay. In short, it runs like this:
as §2

Assay [3] has as its system HEY A8. Description: (§3) Antiproliferative activity against human HeyA8 cells assessed as cell viability measured after 72 hrs incubation by MTT assay. In outline: as §2
Assay [4] has as its system MCF7. In words: Antiproliferative activity against human MCF7 cells assessed as cell viability measured after 72 hrs incubation by MTT assay. In short, it runs like this:
as §2

The nature of assay [5]: as §1. The settings on record: OMM-1, 72 h. In short, it runs like this: as §2
In assay [6] the test system is MCF7. In words: Antiproliferative activity against human MCF7 cells assessed as effect on doxycycline-induced PAK1-specific shRNA mediated reduction in PAK1 expression by measuring reduction in cell index after 114 hrs.
Assay [7] is described as follows: as §3. As to conditions: HEY A8, 72 h. In outline:
as §2

The source made the active and inactive calls. The calls are words filed in the database; no cut-off is given here.

As usually defined, the EC50 is the concentration needed to bring the measured effect to its halfway point.

Regarding `Nc1cccc2c1CN(C1CCC(=O)NC1=O)C2=O` (centres undefined), the outcome in assay [1], in assay [2], in assay [3] and in assay [4] was inactive.

In the case of `CC(C)NC(=O)N1CC[C@@H](NC2=Nc3cc(F)ccc3N(CC(F)F)c3ccc(Cl)cc32)C1`, the half-maximal effective concentration (EC50) in assay [5] came to 12 µM; in assay [2] (OVCAR-3, 72 h), 8.9 µM; in assay [7] it was 33.6 µM; in assay [4] (MCF7, 72 h) it was 11.8 µM. Moreover, the result in assay [6] was Active.

For the origin of these results see ChEMBL document CHEMBL5236601, “Development and Utility of a PAK1-Selective Degrader” (J Med Chem, 2022).
